The text below walks through data of ChEMBL document CHEMBL2029267, “Rapid assembly of a library of lipophilic iminosugars via the thiol-ene reaction yields promising pharmacological chaperones for the treatment of Gaucher disease” (J Med Chem, 2012).

Positions count from the first letter of the chain named. Active and inactive are the calls of the source. The rule behind the calls is not given here.

The target in one series is T1, Lysosomal acid glucosylceramidase (Homo sapiens, UniProt P04062).
T1 sequence (P04062 whole entry): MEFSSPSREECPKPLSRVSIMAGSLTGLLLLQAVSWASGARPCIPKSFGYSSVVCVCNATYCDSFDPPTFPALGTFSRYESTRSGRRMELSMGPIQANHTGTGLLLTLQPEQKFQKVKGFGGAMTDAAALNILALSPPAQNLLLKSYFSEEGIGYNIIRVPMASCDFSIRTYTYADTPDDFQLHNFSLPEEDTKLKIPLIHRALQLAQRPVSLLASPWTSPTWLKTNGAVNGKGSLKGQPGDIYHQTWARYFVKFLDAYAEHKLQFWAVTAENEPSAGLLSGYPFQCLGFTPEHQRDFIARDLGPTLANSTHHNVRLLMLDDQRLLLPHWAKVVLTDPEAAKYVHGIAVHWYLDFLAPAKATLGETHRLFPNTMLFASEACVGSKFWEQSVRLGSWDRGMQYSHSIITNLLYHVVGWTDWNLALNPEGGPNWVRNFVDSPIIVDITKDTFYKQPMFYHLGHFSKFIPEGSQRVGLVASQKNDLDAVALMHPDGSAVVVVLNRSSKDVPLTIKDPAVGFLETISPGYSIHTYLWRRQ
Put plainly: Competitive inhibition of wild type human glucocerebrosidase using 4-methylumbelliferyl beta-D-glucopyranoside as substrate after 15 mins by Dixon and Line-Weaver Burk plot analysis […].
Conditions: not given
As for `CCCCCCSCC[C@H]1NC[C@@H](O)[C@H](O)[C@H]1O.Cl`, the Ki came to 1.8 nM.
Same read-out and setting: with `O=C(NCCSCC[C@H]1NC[C@@H](O)[C@H](O)[C@H]1O)Nc1ccccc1` the figure was 12 nM.
On the same count and under the same terms, with `O[C@@H]1[C@@H](O)[C@@H](CCSCCc2ccccc2)NC[C@H]1O` the figure was 3 nM.

A further series concerns the target T2, Lysosomal acid glucosylceramidase (Homo sapiens) (UniProt P04062).
T2 sequence (whole entry): T1 sequence (P04062 whole entry)
Put plainly: Thermal denaturation of human glucocerebrosidase by differential scanning fluorimetry assessed as change in melting temperature at 100 uM and pH 7.
Conditions: not given
For the molecule `CCCCCCSCC[C@H]1NC[C@@H](O)[C@H](O)[C@H]1O.Cl`, the deltaTm stood at 15 K.
Regarding `O=C(NCCSCC[C@H]1NC[C@@H](O)[C@H](O)[C@H]1O)Nc1ccccc1`, the deltaTm stood at 11 K.
For `O[C@@H]1[C@@H](O)[C@@H](CCSCCc2ccccc2)NC[C@H]1O`, the deltaTm was determined as 14 K.

In another series the target is Lysosomal alpha-glucosidase (Homo sapiens) (UniProt P10253). Put plainly: Inhibition of human lysosomal alpha-glucosidase using 4-methylumbelliferyl alpha-D-glucopyranoside as substrate at 200 uM by fluorimetric analysis.
Conditions: not given
In a few lines: (§1)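 Enzyme source was a lysosomal-enzyme-enriched ConA-bound human placental fraction, run in 100 mM citrate–phosphate pH 4.5 with 0.025% human serum albumin at 37 °C. Compound was tested at 200 μM in triplicate. An equal volume of 4-MU substrate was added: α-Glc 3.0 mM (α-glucosidase), α-Gal 1.0 mM (α-galactosidase), β-Gal 0.5 mM (β-galactosidase). Reactions were stopped with 4-fold excess 100 mM aminomethylpropanol and fluorescence read at 365/460 nm.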
As for `CCCCCCSCC[C@H]1NC[C@@H](O)[C@H](O)[C@H]1O.Cl`, the inhibition result is “inactive”.
For the molecule `O=C(NCCSCC[C@H]1NC[C@@H](O)[C@H](O)[C@H]1O)Nc1ccccc1`, the inhibition result was “inactive”.
As for `O[C@@H]1[C@@H](O)[C@@H](CCSCCc2ccccc2)NC[C@H]1O`, the inhibition result is “inactive”.

For another series, the species on record is Homo sapiens. Put plainly: Inhibition of human lysosomal alpha-galactosidase using 4-methylumbelliferyl alpha-D-galactopyranoside as substrate at 200 uM by fluorimetric analysis.
Conditions: not given
The essentials:
as §1
As to `CCCCCCSCC[C@H]1NC[C@@H](O)[C@H](O)[C@H]1O.Cl`, the inhibition result was “inactive”.
Same read-out and setting: with `O=C(NCCSCC[C@H]1NC[C@@H](O)[C@H](O)[C@H]1O)Nc1ccccc1` the entry was “inactive”; with `O[C@@H]1[C@@H](O)[C@@H](CCSCCc2ccccc2)NC[C@H]1O`, “inactive”.

For another series, the species on record is Homo sapiens. Put plainly: Activation of intracellular glucocerebrosidase p.L444P mutant in gaucher patient fibroblast using 4-methylumbelliferyl beta-D-glucopyranoside as substrate relative to control.
Conditions: not given
`CCCCCCSCC[C@H]1NC[C@@H](O)[C@H](O)[C@H]1O.Cl` gave a fold change (FC) of 1.3.
Still for that read-out and setting: then `O=C(NCCSCC[C@H]1NC[C@@H](O)[C@H](O)[C@H]1O)Nc1ccccc1`, with 1.1.
On the same count and under the same terms, with `O[C@@H]1[C@@H](O)[C@@H](CCSCCc2ccccc2)NC[C@H]1O` the figure was 1.1.

Another series deals with T3, Lysosomal acid glucosylceramidase (Homo sapiens), P04062 [N409S].
T3 sequence (whole entry): T1 sequence (P04062 whole entry) with N409S
Put plainly: Activation of intracellular glucocerebrosidase p.N370S mutant in gaucher patient fibroblast using 4-methylumbelliferyl beta-D-glucopyranoside as substrate relative to control.
Conditions: not given
Consider `CCCCCCSCC[C@H]1NC[C@@H](O)[C@H](O)[C@H]1O.Cl`, for which the fold change (FC) was 2.1.
For the molecule `O=C(NCCSCC[C@H]1NC[C@@H](O)[C@H](O)[C@H]1O)Nc1ccccc1`, the fold change (FC) worked out at 2.3.
`O[C@@H]1[C@@H](O)[C@@H](CCSCCc2ccccc2)NC[C@H]1O` came in with a fold change (FC) of 2.2.

Test system in the next series: not listed separately
Put plainly: Cytotoxicity against gaucher patient fibroblast assessed as decrease in cell viability at 100 uM after 5 days by alamar blue assay. It is filed as cell-based. To be noted: human, 120 h. In a few lines: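 Viability of GD patient fibroblasts grown with compound at 10, 33 and 100 μM was read by a resazurin-based spectrophotometric assay.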
As to `CCCCCCSCC[C@H]1NC[C@@H](O)[C@H](O)[C@H]1O.Cl`, the Activity result is “Toxic”.

The subject of another series is T3, Lysosomal acid glucosylceramidase (Homo sapiens), P04062 [N409S]. Put plainly: Activation of intracellular glucocerebrosidase p.N370S mutant in gaucher patient fibroblast using 4-methylumbelliferyl beta-D-glucopyranoside as substrate assessed as concentration at which 50% of maximum increase in activity.
Conditions: not given
As for `CCCCCCSCC[C@H]1NC[C@@H](O)[C@H](O)[C@H]1O.Cl`, the Activity was found to be 2.7 nM.
Turning to `O=C(NCCSCC[C@H]1NC[C@@H](O)[C@H](O)[C@H]1O)Nc1ccccc1`, the Activity came out at 90 nM.
Take `O[C@@H]1[C@@H](O)[C@@H](CCSCCc2ccccc2)NC[C@H]1O`: the Activity came to 2.8 nM.

The species named for a further series is Homo sapiens. Put plainly: Activation of intracellular glucocerebrosidase p.L444P mutant in gaucher patient fibroblast using 4-methylumbelliferyl beta-D-glucopyranoside as substrate assessed as concentration at which 50% of maximum increase in activity.
Conditions: not given
For the molecule `CCCCCCSCC[C@H]1NC[C@@H](O)[C@H](O)[C@H]1O.Cl`, the Activity was determined as 0.6 nM.
As for `O=C(NCCSCC[C@H]1NC[C@@H](O)[C@H](O)[C@H]1O)Nc1ccccc1`, the Activity is 64 nM.
On the same count and under the same terms, with `O[C@@H]1[C@@H](O)[C@@H](CCSCCc2ccccc2)NC[C@H]1O` the figure was 2.1 nM.

A further series has as its target T4, Beta-galactosidase (Homo sapiens) (UniProt P16278).
T4 sequence (whole entry): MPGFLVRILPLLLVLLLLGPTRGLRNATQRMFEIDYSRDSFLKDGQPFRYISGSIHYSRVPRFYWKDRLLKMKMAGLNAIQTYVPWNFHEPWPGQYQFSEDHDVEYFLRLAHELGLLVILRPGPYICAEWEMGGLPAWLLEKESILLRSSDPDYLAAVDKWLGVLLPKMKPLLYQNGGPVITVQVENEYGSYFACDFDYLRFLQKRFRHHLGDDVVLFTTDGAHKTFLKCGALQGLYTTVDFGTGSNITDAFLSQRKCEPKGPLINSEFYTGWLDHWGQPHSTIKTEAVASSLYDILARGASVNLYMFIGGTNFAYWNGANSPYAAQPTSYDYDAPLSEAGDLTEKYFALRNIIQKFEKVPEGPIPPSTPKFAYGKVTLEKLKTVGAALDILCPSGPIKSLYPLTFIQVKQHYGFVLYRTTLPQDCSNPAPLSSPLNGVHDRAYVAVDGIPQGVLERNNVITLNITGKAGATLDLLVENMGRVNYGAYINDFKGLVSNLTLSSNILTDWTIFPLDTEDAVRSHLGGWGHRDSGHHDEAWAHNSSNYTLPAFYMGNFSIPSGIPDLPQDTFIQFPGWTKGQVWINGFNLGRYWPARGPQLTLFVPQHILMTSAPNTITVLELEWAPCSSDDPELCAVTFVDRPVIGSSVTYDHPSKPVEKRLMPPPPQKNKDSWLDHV
Put plainly: Inhibition of human lysosomal beta-galactosidase using 4-methylumbelliferyl beta-Dgalactopyranoside as substrate at 200 uM by fluorimetric analysis.
Conditions: not given
The essentials:
as §1
For the molecule `CCCCCCSCC[C@H]1NC[C@@H](O)[C@H](O)[C@H]1O.Cl`, the inhibition entry is “inactive”.
The same measure, in the same setting: then `O=C(NCCSCC[C@H]1NC[C@@H](O)[C@H](O)[C@H]1O)Nc1ccccc1`, with “inactive”.
`O[C@@H]1[C@@H](O)[C@@H](CCSCCc2ccccc2)NC[C@H]1O`: the inhibition entry is “inactive”.
